{"source": "ChEMBL document CHEMBL1949672", "about": "(J Med Chem, 2012)", "key": {"[1]": {"target": "T1, Adenosine receptor A1 (Homo sapiens, UniProt P30542)", "T1 sequence (P30542 whole entry)": "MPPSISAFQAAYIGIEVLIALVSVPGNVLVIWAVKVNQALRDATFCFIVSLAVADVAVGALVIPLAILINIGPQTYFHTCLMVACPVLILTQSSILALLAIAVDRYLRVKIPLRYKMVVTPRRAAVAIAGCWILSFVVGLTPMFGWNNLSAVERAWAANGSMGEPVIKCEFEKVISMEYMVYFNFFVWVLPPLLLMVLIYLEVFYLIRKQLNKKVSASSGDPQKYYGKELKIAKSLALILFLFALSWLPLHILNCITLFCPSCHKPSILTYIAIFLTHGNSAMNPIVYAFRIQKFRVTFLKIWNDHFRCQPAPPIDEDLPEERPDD", "experiment": "Displacement of [3H]N6-phenylisopropyladenosine from human A1 adenosine receptor expressed in CHO cell membranes after 60 mins", "outline": "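Membranes (40 µg/tube) from CHO cells stably expressing human A1 AR were incubated with 1 nM [3H]R-PIA in 50 mM Tris·HCl pH 7.4 with 10 mM MgCl2, at 25°C for 60 min. Nonspecific binding was defined with 10 µM CPA.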"}, "[2]": {"target": "T2, Adenosine receptor A2a (Homo sapiens, UniProt P29274)", "T2 sequence (P29274 whole entry)": "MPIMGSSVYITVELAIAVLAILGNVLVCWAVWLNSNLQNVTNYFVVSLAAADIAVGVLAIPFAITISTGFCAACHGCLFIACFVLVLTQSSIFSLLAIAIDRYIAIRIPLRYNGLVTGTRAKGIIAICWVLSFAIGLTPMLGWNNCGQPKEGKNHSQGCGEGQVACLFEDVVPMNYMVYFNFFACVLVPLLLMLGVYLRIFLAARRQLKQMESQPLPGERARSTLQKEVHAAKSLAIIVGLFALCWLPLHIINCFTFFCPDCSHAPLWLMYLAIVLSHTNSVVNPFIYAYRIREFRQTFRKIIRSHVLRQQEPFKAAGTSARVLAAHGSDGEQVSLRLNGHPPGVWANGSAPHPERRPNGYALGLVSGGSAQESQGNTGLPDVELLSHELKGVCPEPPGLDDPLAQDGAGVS", "experiment": "Displacement of [3H]2-[p-(2-carboxyethyl)phenylethylamino]-5'-N-ethylcarboxamido-adenosine from human A2A adenosine receptor expressed in HEK293 cell membranes after 60 mins"}, "[3]": {"target": "T3, Adenosine receptor A3 (Homo sapiens, UniProt P0DMS8)", "T3 sequence (P0DMS8 whole entry)": "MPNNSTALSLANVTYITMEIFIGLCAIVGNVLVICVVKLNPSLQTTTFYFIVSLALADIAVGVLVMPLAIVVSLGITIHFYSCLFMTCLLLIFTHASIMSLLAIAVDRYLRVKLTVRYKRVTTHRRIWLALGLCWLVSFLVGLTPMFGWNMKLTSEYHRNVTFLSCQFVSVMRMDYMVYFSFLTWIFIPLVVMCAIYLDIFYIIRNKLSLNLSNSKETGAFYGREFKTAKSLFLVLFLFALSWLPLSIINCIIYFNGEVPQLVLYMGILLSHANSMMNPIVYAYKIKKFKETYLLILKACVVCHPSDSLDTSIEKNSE", "experiment": "Displacement of [125I]N6-(4-amino-3-iodobenzyl)adenosine-5'-N-methyluronamide from human A3 adenosine receptor expressed in CHO cell membranes after 60 mins"}, "[4]": {"target": "T2, Adenosine receptor A2a", "experiment": "Agonist activity at human A2A adenosine receptor expressed in CHO cells assessed as stimulation of forskolin-induced cAMP production at 10 uM preincubated for 45 mins prior forskolin treatment measured after 15 mins by liquid scintillation spectrometry relative to 2-[p-(2-carboxyethyl)phenylethylamino]-5'-N-ethylcarboxamido-adenosine", "format": "functional, cell-based", "outline": "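CHO cells expressing human A2A AR; test compound at a single concentration of 10 µM; cyclic AMP production measured and expressed as mean percentage of the response to the full agonist CGS21680 (10 µM).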"}, "[5]": {"target": "T2, Adenosine receptor A2a", "experiment": "Binding affinity to A2A adenosine receptor"}, "[6]": {"experiment": "Displacement of [1251]PAPAAPEC from A2A adenosine receptor expressed in bovine striatal membranes after 1 hr by gamma counting", "format": "cell membranes, Bos taurus, Striatum, Membrane"}}, "data": [{"smiles": "CCNC(=O)[C@H]1O[C@@H](n2cnc3c(N)nc(NCCc4ccc(CCC(=O)N[C@@H](Cc5c[nH]c6ccccc56)C(=O)OC)cc4)nc32)[C@H](O)[C@@H]1O", "values": [{"measurement": "Ki", "setting": "[1]", "result": 1670, "unit": "nM"}, {"measurement": "Ki", "setting": "[2]", "result": 87.2, "unit": "nM"}, {"measurement": "Ki", "setting": "[3]", "result": 140, "unit": "nM"}, {"measurement": "Emax", "setting": "[4]", "result": 104, "unit": "%"}]}, {"smiles": "CCNC(=O)[C@H]1O[C@@H](n2cnc3c(N)nc(NCCc4ccc(CCC(=O)N[C@@H](Cc5ccccc5)C(=O)OC)cc4)nc32)[C@H](O)[C@@H]1O", "values": [{"measurement": "Ki", "setting": "[1]", "result": 1080, "unit": "nM"}, {"measurement": "Ki", "setting": "[2]", "result": 160, "unit": "nM"}, {"measurement": "Emax", "setting": "[4]", "result": 111, "unit": "%"}]}, {"smiles": "CCNC(=O)[C@H]1O[C@@H](n2cnc3c(N)nc(NCCc4ccc(CCC(=O)N[C@@H](Cc5c[nH]c6ccccc56)C(=O)O)cc4)nc32)[C@H](O)[C@@H]1O", "values": [{"measurement": "Ki", "setting": "[1]", "result": 1060, "unit": "nM"}, {"measurement": "Ki", "setting": "[2]", "result": 71.7, "unit": "nM"}, {"measurement": "Ki", "setting": "[3]", "result": 200, "unit": "nM"}, {"measurement": "Emax", "setting": "[4]", "result": 95.8, "unit": "%"}]}, {"smiles": "COc1cc(OC)cc([C@@H](CNc2ncnc3c2ncn3[C@@H]2O[C@H](CO)[C@@H](O)[C@H]2O)c2ccccc2C)c1", "values": [{"measurement": "Ki", "setting": "[5]", "result": 168, "unit": "nM"}]}, {"smiles": "CCNC(=O)[C@H]1O[C@@H](n2cnc3c(N)nc(NCCc4ccc(CCC(=O)N[C@@H](CCCN=C(N)N)C(=O)O)cc4)nc32)[C@H](O)[C@@H]1O", "values": [{"measurement": "Ki", "setting": "[1]", "result": 1110, "unit": "nM"}, {"measurement": "Ki", "setting": "[2]", "result": 100, "unit": "nM"}, {"measurement": "Ki", "setting": "[3]", "result": 620, "unit": "nM"}]}, {"smiles": "CCNC(=O)[C@H]1O[C@@H](n2cnc3c(N)nc(NCCc4ccc(CCC(=O)NCCNC(=S)Nc5ccc(N=C=S)cc5)cc4)nc32)[C@H](O)[C@@H]1O", "values": [{"measurement": "Ki", "setting": "[6]", "result": 7.1, "unit": "nM"}]}, {"smiles": "CCNC(=O)[C@H]1O[C@@H](n2cnc3c(N)nc(NCCc4ccc(CCC(=O)N[C@H](Cc5c[nH]c6ccccc56)C(=O)OC)cc4)nc32)[C@H](O)[C@@H]1O", "values": [{"measurement": "Ki", "setting": "[1]", "result": 1610, "unit": "nM"}, {"measurement": "Ki", "setting": "[2]", "result": 130, "unit": "nM"}, {"measurement": "Ki", "setting": "[3]", "result": 250, "unit": "nM"}, {"measurement": "Emax", "setting": "[4]", "result": 119, "unit": "%"}]}, {"smiles": "CCNC(=O)[C@H]1C[C@@H](n2cnc3c(N[C@H](CC)Cc4sccc4Cl)ccnc32)[C@H](O)[C@@H]1O", "values": [{"measurement": "Ki", "setting": "[5]", "result": 56, "unit": "nM"}]}, {"smiles": "CCNC(=O)[C@H]1O[C@@H](n2cnc3c(N)nc(NCCc4ccc(CCC(=O)N[C@H](Cc5c[nH]cn5)C(=O)O)cc4)nc32)[C@H](O)[C@@H]1O", "values": [{"measurement": "Ki", "setting": "[1]", "result": 350, "unit": "nM"}, {"measurement": "Ki", "setting": "[2]", "result": 40, "unit": "nM"}, {"measurement": "Ki", "setting": "[3]", "result": 320, "unit": "nM"}, {"measurement": "Emax", "setting": "[4]", "result": 106, "unit": "%"}]}, {"smiles": "CCNC(=O)[C@H]1O[C@@H](n2cnc3c(N)nc(NCCc4ccc(CCC(=O)N[C@H](Cc5ccccc5)C(=O)OC)cc4)nc32)[C@H](O)[C@@H]1O", "values": [{"measurement": "Ki", "setting": "[1]", "result": 1230, "unit": "nM"}, {"measurement": "Ki", "setting": "[2]", "result": 84.3, "unit": "nM"}, {"measurement": "Emax", "setting": "[4]", "result": 92.6, "unit": "%"}]}, {"smiles": "CCNC(=O)[C@H]1O[C@@H](n2cnc3c(N)nc(NCCc4ccc(CCC(=O)N[C@@H](Cc5c[nH]cn5)C(=O)O)cc4)nc32)[C@H](O)[C@@H]1O", "values": [{"measurement": "Emax", "setting": "[4]", "result": 105, "unit": "%"}]}, {"smiles": "CCNC(=O)[C@H]1O[C@@H](n2cnc3c(N)nc(NCCc4ccc(CCC(=O)N[C@H](CC(=O)O)C(=O)O)cc4)nc32)[C@H](O)[C@@H]1O", "values": [{"measurement": "Ki", "setting": "[1]", "result": 1180, "unit": "nM"}, {"measurement": "Ki", "setting": "[2]", "result": 110, "unit": "nM"}, {"measurement": "Ki", "setting": "[3]", "result": 790, "unit": "nM"}, {"measurement": "Emax", "setting": "[4]", "result": 94.3, "unit": "%"}]}, {"smiles": "CCNC(=O)[C@H]1O[C@@H](n2cnc3c(N)nc(NCCc4ccc(CCC(=O)N[C@@H](CCCNC(=N)N)C(=O)O)cc4)nc32)[C@H](O)[C@@H]1O", "values": [{"measurement": "Emax", "setting": "[4]", "result": 94.5, "unit": "%"}]}, {"smiles": "CCNC(=O)[C@H]1O[C@@H](n2cnc3c(N)nc(NCCc4ccc(CCC(=O)N[C@@H](Cc5ccccc5)C(=O)O)cc4)nc32)[C@H](O)[C@@H]1O", "values": [{"measurement": "Ki", "setting": "[1]", "result": 640, "unit": "nM"}, {"measurement": "Ki", "setting": "[2]", "result": 63.7, "unit": "nM"}, {"measurement": "Ki", "setting": "[3]", "result": 260, "unit": "nM"}, {"measurement": "Emax", "setting": "[4]", "result": 103, "unit": "%"}]}, {"smiles": "CCNC(=O)[C@H]1O[C@@H](n2cnc3c(N)nc(NCCc4ccc(CCC(=O)N[C@H](Cc5c[nH]c6ccccc56)C(=O)O)cc4)nc32)[C@H](O)[C@@H]1O", "values": [{"measurement": "Ki", "setting": "[1]", "result": 2160, "unit": "nM"}, {"measurement": "Ki", "setting": "[2]", "result": 130, "unit": "nM"}, {"measurement": "Ki", "setting": "[3]", "result": 520, "unit": "nM"}, {"measurement": "Emax", "setting": "[4]", "result": 113, "unit": "%"}]}, {"smiles": "CCNC(=O)[C@H]1O[C@@H](n2cnc3c(N)nc(NCCc4ccc(CCC(=O)N[C@H](CCCN=C(N)N)C(=O)O)cc4)nc32)[C@H](O)[C@@H]1O", "values": [{"measurement": "Ki", "setting": "[1]", "result": 990, "unit": "nM"}, {"measurement": "Ki", "setting": "[2]", "result": 50, "unit": "nM"}, {"measurement": "Ki", "setting": "[3]", "result": 220, "unit": "nM"}]}, {"smiles": "CCNC(=O)[C@H]1O[C@@H](n2cnc3c(N)nc(NCCc4ccc(CCC(=O)N[C@H](CCCNC(=N)N)C(=O)O)cc4)nc32)[C@H](O)[C@@H]1O", "values": [{"measurement": "Emax", "setting": "[4]", "result": 94.7, "unit": "%"}]}, {"smiles": "CCNC(=O)[C@H]1O[C@@H](n2cnc3c(N)nc(NCCc4ccc(CCC(=O)N[C@H](Cc5ccccc5)C(=O)O)cc4)nc32)[C@H](O)[C@@H]1O", "values": [{"measurement": "Ki", "setting": "[1]", "result": 550, "unit": "nM"}, {"measurement": "Ki", "setting": "[2]", "result": 34, "unit": "nM"}, {"measurement": "Ki", "setting": "[3]", "result": 140, "unit": "nM"}, {"measurement": "Emax", "setting": "[4]", "result": 93.4, "unit": "%"}]}, {"smiles": "O=C(NCCN1CCCCC1)c1nc(NCC(c2ccccc2)c2ccccc2)c2ncn([C@@H]3O[C@H](CO)[C@@H](O)[C@H]3O)c2n1", "values": [{"measurement": "Ki", "setting": "[5]", "result": 20.1, "unit": "nM"}]}, {"smiles": "CCNC(=O)[C@H]1O[C@@H](n2cnc3c(N)nc(NCCc4ccc(CCC(=O)N[C@@H](Cc5cnc[nH]5)C(=O)O)cc4)nc32)[C@H](O)[C@@H]1O", "values": [{"measurement": "Ki", "setting": "[1]", "result": 1000, "unit": "nM"}, {"measurement": "Ki", "setting": "[2]", "result": 110, "unit": "nM"}, {"measurement": "Ki", "setting": "[3]", "result": 830, "unit": "nM"}]}, {"smiles": "CCNC(=O)[C@H]1O[C@@H](n2cnc3c(N)nc(NCCc4ccc(CCC(=O)N[C@@H](CC(=O)O)C(=O)O)cc4)nc32)[C@H](O)[C@@H]1O", "values": [{"measurement": "Ki", "setting": "[1]", "result": 1900, "unit": "nM"}, {"measurement": "Ki", "setting": "[2]", "result": 180, "unit": "nM"}, {"measurement": "Ki", "setting": "[3]", "result": 1460, "unit": "nM"}, {"measurement": "Emax", "setting": "[4]", "result": 94.8, "unit": "%"}]}]}
